This is an account of results in ChEMBL document CHEMBL4339192, “De Novo Designed Amphipathic α-Helical Antimicrobial Peptides Incorporating Dab and Dap Residues on the Polar Face To Treat the Gram-Negative Pathogen, Acinetobacter baumannii” (J Med Chem, 2019).

Common to all, as to type: functional
In experiment [1] the test system is Acinetobacter baumannii. Kind of experiment: Antibacterial activity against polymyxin B/colistin-resistant Acinetobacter baumannii M89951 measured after 24 hrs by microtiter dilution method. A digest of the protocol: (§1)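 Broth microdilution in Mueller-Hinton (MH) medium. […] Plates were incubated 24 h at 37 °C. MIC was the lowest peptide concentration that inhibited growth, based on three sets of replicates.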

Experiment [2] concerns Acinetobacter baumannii. Kind of experiment: Antibacterial activity against polymyxin B/colistin-resistant Acinetobacter baumannii M89952 measured after 24 hrs by microtiter dilution method. In short, it runs like this:
as §1

The subject of experiment [3] is Acinetobacter baumannii. Kind of experiment: Antibacterial activity against polymyxin B/colistin-resistant Acinetobacter baumannii M89953 measured after 24 hrs by microtiter dilution method. A digest of the protocol: as §1
Experiment [4] deals with Acinetobacter baumannii. Kind of experiment: Antibacterial activity against polymyxin B/colistin-resistant Acinetobacter baumannii M89941 measured after 24 hrs by microtiter dilution method. A digest of the protocol:
as §1

Experiment [5] relates to Acinetobacter baumannii. The experiment is described as follows: Antibacterial activity against Acinetobacter baumannii 649 measured after 24 hrs in presence of 25% human serum by microtiter dilution method. The settings on record: Acinetobacter baumannii, 649, 24 h. A digest of the protocol: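 Blood strain 649 was tested by MH broth microdilution with and without 25% (v/v) human serum added to the medium. The test used a final inoculum of 5 × 10^5 cfu/mL and incubation at 37 °C. The ratio is the MIC in serum over the MIC in MH alone.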

In experiment [6] the test system is Acinetobacter baumannii. The experiment is described as follows: Antibacterial activity against Acinetobacter baumannii 649 measured after 24 hrs by microtiter dilution method. As to conditions: Acinetobacter baumannii, 649, 24 h. In short, it runs like this:
as §1

The subject of experiment [7] is Acinetobacter baumannii. Kind of experiment: Antibacterial activity against polymyxin B/colistin-resistant Acinetobacter baumannii M89955 measured after 24 hrs by microtiter dilution method. A digest of the protocol: as §1
The test system of experiment [8] is Acinetobacter baumannii. The experiment is described as follows: Antibacterial activity against polymyxin B/colistin-resistant Acinetobacter baumannii M89949 measured after 24 hrs by microtiter dilution method. A digest of the protocol: as §1
Experiment [9] has as its system Acinetobacter baumannii. The experiment is described as follows: Antibacterial activity against polymyxin B/colistin-resistant Acinetobacter baumannii M89963 measured after 24 hrs by microtiter dilution method. In short, it runs like this:
as §1

Values after ≈ are worked out from the molar mass of the structure shown. Where a SMILES comes first, the peptide text is derived from it. Bridges are numbered along the chain shown (N, C = ends). [ ]: non-standard residue; d: D form. The star is where a group is joined. X1 = CC[C@H](C)CCCCC(=O)*; Dab = NCC[C@H](N)C(=O)O Some results are limits rather than exact numbers.

As for `CC(=O)N[C@H](CCCCN)C(=O)N[C@H](CC(C)C)C(=O)N[C@H](CCCNC(=N)N)C(=O)N[C@H](CO)C(=O)N[C@H](CC(C)C)C(=O)N[C@H](CC(C)C)C(=O)N[C@H](CCCNC(=N)N)C(=O)N[C@@H](C(=O)N[C@H](CC(C)C)C(=O)N[C@H](CO)C(=O)N[C@H](CCCNC(=N)N)C(=O)N[C@H](C)C(=O)N[C@H](CCCCN)C(=O)N[C@H](C)C(=O)N[C@H](C)C(=O)N[C@H](CCCCN)C(=O)N[C@H](CC(C)C)C(=O)N[C@H](CCCNC(=N)N)C(=O)N[C@@H](C(=O)N[C@H](CC(C)C)C(=O)N[C@H](CC(C)C)C(=O)N[C@H](CCCNC(=N)N)C(=O)N[C@H](C)C(=O)N[C@H](CC(C)C)C(=O)N[C@H](CO)C(=O)N[C@H](CCCNC(=N)N)C(N)=O)[C@H](C)O)[C@H](C)O` (Ac-[dK][dL][dR][dS][dL][dL][dR][dT][dL][dS][dR][dA][dK][dA][dA][dK][dL][dR][dT][dL][dL][dR][dA][dL][dS][dR]-NH2), the MIC with Acinetobacter baumannii [1] (M89951, 24 h) came to 0.7 µM (≈ 2.12 µg/mL); in the experiment on Acinetobacter baumannii [2] (M89952, 24 h), 0.7 µM (≈ 2.12 µg/mL); in the experiment with Acinetobacter baumannii [3] (M89953, 24 h) it was 0.7 µM (≈ 2.12 µg/mL); against Acinetobacter baumannii [4] (M89941, 24 h) it was 1.3 µM (≈ 3.94 µg/mL); with Acinetobacter baumannii [5], 1.3 µM; in the experiment on Acinetobacter baumannii [6], 0.7 µM (≈ 2.12 µg/mL). In the experiment with Acinetobacter baumannii [7] (M89955, 24 h), inhibition of growth (MIC) required 0.7 µM (≈ 2.12 µg/mL).
Take `CC[C@H](C)CCCCC(=O)N[C@@H](CCN)C(=O)N[C@H](C(=O)N[C@@H](CCN)C(=O)N[C@H]1CCNC(=O)[C@H]([C@@H](C)O)NC(=O)[C@H](CCN)NC(=O)[C@H](CCN)NC(=O)[C@H](CC(C)C)NC(=O)[C@@H](Cc2ccccc2)NC(=O)[C@H](CCN)NC1=O)[C@@H](C)O` (X1-[Dab]T[Dab][Dab][Dab][dF]L[Dab][Dab]T; lactam 4-C): the MIC in the experiment on Acinetobacter baumannii [1] (M89951, 24 h) is greater than 25 µM; against Acinetobacter baumannii [2] (M89952, 24 h) it was greater than 25 µM; in the experiment with Acinetobacter baumannii [3] (M89953, 24 h) it was greater than 25 µM; against Acinetobacter baumannii [4] (M89941, 24 h), greater than 25 µM; with Acinetobacter baumannii [8] (M89949, 24 h), greater than 25 µM; against Acinetobacter baumannii [7] (M89955, 24 h), greater than 25 µM. This compound also returned a minimum inhibitory concentration (MIC) with Acinetobacter baumannii [9] (M89963, 24 h) greater than 25 µM.
With COLISTIN, the MIC against Acinetobacter baumannii [1], in the experiment with Acinetobacter baumannii [2], in the experiment with Acinetobacter baumannii [3], in the experiment with Acinetobacter baumannii [4], against Acinetobacter baumannii [8] and against Acinetobacter baumannii [7] was greater than 28 µM throughout. The compound further returned an MIC in the experiment on Acinetobacter baumannii [9] greater than 28 µM.
